This is an account of results in ChEMBL document CHEMBL1177700, “Discovery of bishomo(hetero)arylpiperazines as novel multifunctional ligands targeting dopamine D(3) and serotonin 5-HT(1A) and 5-HT(2A) receptors” (J Med Chem, 2010).

Calls of active or inactive are those of the source. The rule behind the calls is not given here.

Broadly, the Ki is the dissociation constant of the complex between target and ligand, obtained from inhibition or displacement. As usually defined, the Cmax is the maximum level reached in the sampled fluid or tissue. As usually defined, the logP is a log measure of how a compound divides between an organic and an aqueous phase. Low values mean lower lipophilicity, high ones higher lipophilicity. Usually AUC(0-t) stands for the area under the concentration-time curve up to a stated or last time point. A higher AUC(0-t) goes with high exposure. In general, logD refers to the decadic logarithm of the distribution of all forms, ionised or not, between an organic phase and buffer at a given pH. A low value points to lower lipophilicity. In general, Tmax refers to the time at which the peak concentration occurs.

Sequence of Voltage-gated inwardly rectifying potassium channel KCNH2 (Q12809 whole entry): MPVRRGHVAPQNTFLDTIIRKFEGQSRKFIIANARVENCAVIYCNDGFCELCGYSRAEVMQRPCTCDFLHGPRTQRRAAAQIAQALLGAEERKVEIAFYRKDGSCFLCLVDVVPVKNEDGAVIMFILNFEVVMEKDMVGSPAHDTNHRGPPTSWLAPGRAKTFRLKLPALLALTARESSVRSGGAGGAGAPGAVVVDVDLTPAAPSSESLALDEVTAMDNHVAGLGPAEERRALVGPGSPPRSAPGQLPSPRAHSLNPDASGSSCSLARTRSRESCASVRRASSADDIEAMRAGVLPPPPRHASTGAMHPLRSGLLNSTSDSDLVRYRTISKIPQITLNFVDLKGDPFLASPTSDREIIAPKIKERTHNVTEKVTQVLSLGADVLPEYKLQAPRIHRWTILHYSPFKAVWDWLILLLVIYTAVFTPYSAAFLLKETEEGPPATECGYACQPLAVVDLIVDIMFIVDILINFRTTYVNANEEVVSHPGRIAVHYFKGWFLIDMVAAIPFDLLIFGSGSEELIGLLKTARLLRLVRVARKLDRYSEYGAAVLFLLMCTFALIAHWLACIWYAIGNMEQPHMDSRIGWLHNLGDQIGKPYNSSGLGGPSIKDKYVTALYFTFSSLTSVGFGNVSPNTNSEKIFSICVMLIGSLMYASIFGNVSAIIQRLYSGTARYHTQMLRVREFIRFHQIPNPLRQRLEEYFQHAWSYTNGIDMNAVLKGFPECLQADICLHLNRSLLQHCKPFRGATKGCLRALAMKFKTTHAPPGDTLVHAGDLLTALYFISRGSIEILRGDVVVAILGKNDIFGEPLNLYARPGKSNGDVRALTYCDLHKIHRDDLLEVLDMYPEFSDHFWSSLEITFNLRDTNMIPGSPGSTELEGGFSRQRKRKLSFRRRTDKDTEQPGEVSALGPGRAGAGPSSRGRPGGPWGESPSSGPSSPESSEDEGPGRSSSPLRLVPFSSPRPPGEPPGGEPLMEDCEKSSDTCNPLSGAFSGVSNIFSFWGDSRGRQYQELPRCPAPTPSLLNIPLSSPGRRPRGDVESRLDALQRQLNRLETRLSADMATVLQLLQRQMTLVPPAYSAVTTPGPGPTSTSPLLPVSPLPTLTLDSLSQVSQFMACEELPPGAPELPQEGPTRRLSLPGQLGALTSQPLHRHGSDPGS
Sequence of D(1A) dopamine receptor (P18901 whole entry): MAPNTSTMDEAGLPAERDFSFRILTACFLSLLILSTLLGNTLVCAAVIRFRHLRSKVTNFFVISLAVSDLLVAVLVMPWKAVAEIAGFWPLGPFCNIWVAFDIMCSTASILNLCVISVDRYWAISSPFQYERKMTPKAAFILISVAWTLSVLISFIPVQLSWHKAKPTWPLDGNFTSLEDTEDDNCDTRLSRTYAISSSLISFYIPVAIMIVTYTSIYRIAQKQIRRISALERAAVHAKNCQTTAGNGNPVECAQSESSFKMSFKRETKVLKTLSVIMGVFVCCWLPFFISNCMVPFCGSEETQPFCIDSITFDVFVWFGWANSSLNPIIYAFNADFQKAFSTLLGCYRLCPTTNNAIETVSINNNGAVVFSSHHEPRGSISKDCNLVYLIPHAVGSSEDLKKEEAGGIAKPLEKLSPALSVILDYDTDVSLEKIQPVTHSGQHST

One series has as its target Voltage-gated inwardly rectifying potassium channel KCNH2 (Homo sapiens, UniProt Q12809). Briefly: Binding affinity to human ERG expressed in HEK293 cells.
Details: not given
The class given is cell-based.
Consider `Cc1cccc(N2CCN(CCCCCCN3CCN(c4ccnc5ccccc45)CC3)CC2)c1`, for which affinity was put at a Ki of 0.9 µM.

Regarding `c1ccc(N2CCN(CCCCCCN3CCN(c4ccccc4)CC3)CC2)cc1`, the Ki was found to be 8 µM.

For `COc1cccc(N2CCN(CCCCCCN3CCN(c4cccc(OC)c4)CC3)CC2)c1`, affinity was put at a Ki of 2.4 µM.

Turning to `c1ccc(N2CCN(CCCCCCN3CCN(c4ccccn4)CC3)CC2)cc1`, the Ki worked out at 13 µM. Compared with the last compound, the Ki is about 5.4-fold higher.

Target in a further series: not listed separately
Put plainly: Displacement of [3H]mesulergine from 5HT2C receptor in CRL:(HA) BR albino guinea pig cortex by scintillation spectrometry. More on the design: species or system Cavia porcellus.
Details: not given
Put shortly:
(§1)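 Radioligand displacement binding gave Ki (nM). Each value is the mean of three determinations, with SD within 10% of the mean.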
Take `c1ccc(N2CCN(CCCCCCN3CCN(c4ccccc4)CC3)CC2)cc1`: the Ki was > 1000 nM.

Take `COc1cccc(N2CCN(CCCCCCN3CCN(c4cccc(OC)c4)CC3)CC2)c1`: the Ki amounted to 303 nM.

For the compound `c1ccc(N2CCN(CCCCCCN3CCN(c4ccccn4)CC3)CC2)cc1`, the Ki is > 1000 nM.

Tested on in another series: not listed separately
Briefly: Cmax in NMRI mouse at 3 mg/kg, ip. Format: ADME, organism-based. Also noted: dose 3 mg/kg, route intraperitoneal. To be noted: in vivo. Put shortly: (§2)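 Mice received a single 3 mg/kg ip dose, and plasma concentrations were measured over time. […] Cmax, Tmax and T1/2 were taken from the plasma level profiles.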
As to `c1ccc(N2CCN(CCCCCCN3CCN(c4ccccc4)CC3)CC2)cc1`, the peak level (Cmax) was 71 ng/mL.

`c1ccc(N2CCN(CCCCCCN3CCN(c4ccccn4)CC3)CC2)cc1` returned a Cmax of 50 ng/mL. This Cmax and that of the compound before are within 1.5-fold of each other.

Tested on in the next series: not listed separately
Put plainly: Partition coefficient, log P of the compound. To be noted: octanol/water. Format: physicochemical.
The compound `Cc1cccc(N2CCN(CCCCCCN3CCN(c4ccnc5ccccc45)CC3)CC2)c1` displayed a logP of 6.23.

In turn, `c1ccc(N2CCN(CCCCCCN3CCN(c4ccccc4)CC3)CC2)cc1` gave a logP of 3.83.

Compound `COc1cccc(N2CCN(CCCCCCN3CCN(c4cccc(OC)c4)CC3)CC2)c1` gave a logP of 4.19.

`c1ccc(N2CCN(CCCCCCN3CCN(c4ccccn4)CC3)CC2)cc1` registered a logP of 3.61.

The target of another series is T1, 5-hydroxytryptamine receptor 1A (Rattus norvegicus, UniProt P19327).
T1 sequence (P19327 whole entry): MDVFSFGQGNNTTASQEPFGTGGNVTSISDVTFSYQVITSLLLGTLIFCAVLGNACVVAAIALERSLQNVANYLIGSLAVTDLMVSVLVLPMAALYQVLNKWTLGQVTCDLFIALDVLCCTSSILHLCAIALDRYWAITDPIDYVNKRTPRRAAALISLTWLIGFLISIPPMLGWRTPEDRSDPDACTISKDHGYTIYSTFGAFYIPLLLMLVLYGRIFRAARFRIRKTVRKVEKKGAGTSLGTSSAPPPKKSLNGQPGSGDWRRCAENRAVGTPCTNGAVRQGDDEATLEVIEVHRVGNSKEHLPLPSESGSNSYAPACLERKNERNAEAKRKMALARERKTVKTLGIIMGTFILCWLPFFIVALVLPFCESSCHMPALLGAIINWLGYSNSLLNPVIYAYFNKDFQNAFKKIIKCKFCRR
Briefly: Displacement of [3H]8OH-DPAT from 5HT1A receptor in rat CRL:CD(SD)BR-COBS hippocampus by scintillation spectrometry. The class given is tissue-based.
Details: not given
Put shortly:
as §1
Compound `c1ccc(N2CCN(CCCCCCN3CCN(c4ccccc4)CC3)CC2)cc1` came in with a Ki of 3 nM.

In turn, `COc1cccc(N2CCN(CCCCCCN3CCN(c4cccc(OC)c4)CC3)CC2)c1` registered a Ki of 8 nM.

Compound `c1ccc(N2CCN(CCCCCCN3CCN(c4ccccn4)CC3)CC2)cc1` had a Ki of 30 nM.

The next series concerns the target D(1A) dopamine receptor (Rattus norvegicus, UniProt P18901). Put plainly: Displacement of [3H]SCH23390 from dopamine D1 receptor in CRL:CD(SD)BR-COBS rat striatum by scintillation spectrometry.
Details: not given
(Displacement assays read how much labelled ligand stays bound in the presence of the test substance.)
As to `c1ccc(N2CCN(CCCCCCN3CCN(c4ccccc4)CC3)CC2)cc1`, the Ki is > 1000 nM.

For `COc1cccc(N2CCN(CCCCCCN3CCN(c4cccc(OC)c4)CC3)CC2)c1`, the Ki was > 1000 nM.

For `c1ccc(N2CCN(CCCCCCN3CCN(c4ccccn4)CC3)CC2)cc1`, the Ki was > 1000 nM.

In the next series the target is 5-hydroxytryptamine receptor 2A (Rattus norvegicus, UniProt P14842). Put plainly: Displacement of [3H]ketanserin from 5HT2A receptor in CRL:CD(SD)BR-COBS rat cortex by scintillation spectrometry.
Sequence of 5-hydroxytryptamine receptor 2A (P14842 whole entry): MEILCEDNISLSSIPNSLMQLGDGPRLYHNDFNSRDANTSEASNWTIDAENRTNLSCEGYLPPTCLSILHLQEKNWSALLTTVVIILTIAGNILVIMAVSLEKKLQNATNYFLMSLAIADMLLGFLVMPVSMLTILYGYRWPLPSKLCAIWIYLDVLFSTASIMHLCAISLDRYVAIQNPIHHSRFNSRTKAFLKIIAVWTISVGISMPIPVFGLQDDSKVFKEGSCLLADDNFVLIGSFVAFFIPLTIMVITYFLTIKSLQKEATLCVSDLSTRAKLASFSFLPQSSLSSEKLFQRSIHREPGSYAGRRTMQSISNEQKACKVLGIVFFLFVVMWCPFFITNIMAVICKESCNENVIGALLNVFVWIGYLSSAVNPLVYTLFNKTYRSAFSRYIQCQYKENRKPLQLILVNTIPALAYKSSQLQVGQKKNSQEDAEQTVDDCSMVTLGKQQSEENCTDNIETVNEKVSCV
Details: not given
The compound `c1ccc(N2CCN(CCCCCCN3CCN(c4ccccc4)CC3)CC2)cc1` registered a Ki of 31 nM.

`COc1cccc(N2CCN(CCCCCCN3CCN(c4cccc(OC)c4)CC3)CC2)c1` yielded a Ki of 28 nM.

Turning to `c1ccc(N2CCN(CCCCCCN3CCN(c4ccccn4)CC3)CC2)cc1`, the Ki was 39 nM.

The subject of the next series is Mus musculus. Put plainly: Antipsychotic activity in NMRI mouse assessed as reduction in MK-801-induced locomotor activity at 30 mg/kg, ip administered 30 mins prior to testing measured for 60 mins. Format: functional. To be noted: route intraperitoneal.
Regarding `c1ccc(N2CCN(CCCCCCN3CCN(c4ccccn4)CC3)CC2)cc1`, the Activity was 30 mg/kg.

Another series has as its system Mus musculus. Briefly: Antipsychotic activity in NMRI mouse assessed as inhibition of PCP-induced locomotor activity at 3 mg/kg, ip administered 30 mins prior to testing measured for 60 mins.
Details: not given
More on the design: dose 3 mg/kg. The class given is functional, organism-based.
As for `c1ccc(N2CCN(CCCCCCN3CCN(c4ccccc4)CC3)CC2)cc1`, the result was Active.

Turning to `c1ccc(N2CCN(CCCCCCN3CCN(c4ccccn4)CC3)CC2)cc1`, the outcome was Active.

The target in the next series is D(2) dopamine receptor (Rattus norvegicus, UniProt P61169). Put plainly: Displacement of [3H]spiperone from dopamine D2 receptor in CRL:CD(SD)BR-COBS rat striatum by scintillation spectrometry.
Sequence of D(2) dopamine receptor (P61169 whole entry): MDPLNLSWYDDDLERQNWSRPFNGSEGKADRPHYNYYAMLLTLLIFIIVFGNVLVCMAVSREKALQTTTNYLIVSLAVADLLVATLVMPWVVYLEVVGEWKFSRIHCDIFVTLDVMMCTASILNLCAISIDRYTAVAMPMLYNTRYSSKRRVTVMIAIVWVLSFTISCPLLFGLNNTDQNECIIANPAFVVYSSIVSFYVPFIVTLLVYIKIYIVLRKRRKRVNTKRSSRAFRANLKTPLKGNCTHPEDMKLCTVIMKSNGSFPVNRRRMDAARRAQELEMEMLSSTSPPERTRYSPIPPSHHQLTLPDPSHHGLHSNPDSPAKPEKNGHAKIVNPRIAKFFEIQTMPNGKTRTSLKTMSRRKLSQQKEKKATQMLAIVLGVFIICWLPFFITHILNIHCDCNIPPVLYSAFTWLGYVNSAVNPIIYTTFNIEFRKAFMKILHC
Details: not given
On to `c1ccc(N2CCN(CCCCCCN3CCN(c4ccccc4)CC3)CC2)cc1`, for which the affinity, expressed as Ki, was 1 nM.

As to `COc1cccc(N2CCN(CCCCCCN3CCN(c4cccc(OC)c4)CC3)CC2)c1`, the affinity corresponds to a Ki of 27 nM.

Compound `c1ccc(N2CCN(CCCCCCN3CCN(c4ccccn4)CC3)CC2)cc1` showed a Ki of 34 nM.

A further series has as its system Mus musculus. Put plainly: Antipsychotic activity in NMRI mouse assessed as reduction in methamphetamine-induced locomotor activity at > 30 mg/kg, ip administered 30 mins prior to testing measured for 60 mins. The class given is functional. Particulars: route intraperitoneal.
Consider `c1ccc(N2CCN(CCCCCCN3CCN(c4ccccc4)CC3)CC2)cc1`, for which the Activity was >30 mg/kg.

Tested on in the next series: not listed separately
Briefly: AUC (0 to 6 hrs) in NMRI mouse at 3 mg/kg, ip. Format: ADME, organism-based. Also noted: time < 6 hr, dose 3 mg/kg, route intraperitoneal. To be noted: plasma. In short, it runs like this:
as §2
The compound `c1ccc(N2CCN(CCCCCCN3CCN(c4ccccc4)CC3)CC2)cc1` gave an AUC(0-t) at 6 h of 198 ng·h/mL.

`c1ccc(N2CCN(CCCCCCN3CCN(c4ccccn4)CC3)CC2)cc1` returned an AUC(0-t) at 6 h of 58 ng·h/mL.

The next series deals with Mus musculus. Briefly: Antipsychotic activity in NMRI mouse assessed as reduction of PCP-induced locomotor activity at 10 mg/kg, ip administered 30 mins prior to testing measured for 60 mins. The class given is functional, organism-based. More on the design: dose 10 mg/kg.
Details: not given
Consider `c1ccc(N2CCN(CCCCCCN3CCN(c4ccccc4)CC3)CC2)cc1`, for which the result was Active.

Take `c1ccc(N2CCN(CCCCCCN3CCN(c4ccccn4)CC3)CC2)cc1`: the outcome was Active.

Tested on in another series: not listed separately
Put plainly: Lipophilicity, log D at pH 7.4. The class given is physicochemical. Particulars: buffer.
In turn, `Cc1cccc(N2CCN(CCCCCCN3CCN(c4ccnc5ccccc45)CC3)CC2)c1` showed a logD of 3.67.

In turn, `c1ccc(N2CCN(CCCCCCN3CCN(c4ccccc4)CC3)CC2)cc1` registered a logD of 2.96.

`COc1cccc(N2CCN(CCCCCCN3CCN(c4cccc(OC)c4)CC3)CC2)c1` showed a logD of 3.25.

Regarding `c1ccc(N2CCN(CCCCCCN3CCN(c4ccccn4)CC3)CC2)cc1`, the logD stood at 2.14.

Tested on in a further series: not listed separately
Put plainly: Tmax in NMRI mouse at 3 mg/kg, ip. The class given is ADME, organism-based. Also noted: dose 3 mg/kg, route intraperitoneal. Particulars: in vivo. Put shortly:
as §2
With `c1ccc(N2CCN(CCCCCCN3CCN(c4ccccc4)CC3)CC2)cc1`, the Tmax came out at 30 min.

As to `c1ccc(N2CCN(CCCCCCN3CCN(c4ccccn4)CC3)CC2)cc1`, the Tmax came to 60 min.

The test system of the next series is Mus musculus. Briefly: Antipsychotic activity in NMRI mouse assessed as reduction in spontaneous exploratory locomotor activity at 10 mg/kg, ip administered 30 mins prior to testing measured for 60 mins. To be noted: route intraperitoneal. Format: functional.
With `c1ccc(N2CCN(CCCCCCN3CCN(c4ccccc4)CC3)CC2)cc1`, the Activity was 10 mg/kg.

Turning to `c1ccc(N2CCN(CCCCCCN3CCN(c4ccccn4)CC3)CC2)cc1`, the Activity was found to be 10 mg/kg.
